Active and inactive are the calls of the source.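 The calls were made as follows, unless noted: active = viability at or below 30% in both replicate assays; inconclusive = viability at or below 30% in just one of the two assays; inactive = the rest.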
Experiments:
[1] = reducers of endogenous Her2 protein level, primary screen, SKBR3 breast tumor cells, AlphaScreen, ATP viability (AID 461;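 active = Her2 level under about 52% in both replicate screens, with viability over 70% of control, limit read from the data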;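 as to Her2 level: lower value means less Her2 protein in the cells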;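 as to viability: percent of carrier control wells set as 100% viability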); settings: 18-24 h, measured here: SKBR3 viability, ATP luminescence, at 10 µM
[2] = target: Receptor tyrosine-protein kinase erbB-2 (Homo sapiens) (UniProt P04626); assay: as above; settings: 18-24 h, at 10 µM, stronger effect = lower value
[3] = SK-BR-3 cell growth inhibitors, pilot screen, 24 h, human (AID 572;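 active = viability at or below 10% of carrier control in both of two separate runs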;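 also: compound exposure lasted between 18 and 24 h rather than exactly 24 h; 100% = carrier-treated control wells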); settings: SK-BR-3 viability, CellTiter-Glo luminescence, at 10 µM, stronger effect = lower value
[4] = HUVEC growth inhibition – cell-based, human, primary screen (AID 575); settings: HUVEC proliferation, CellTiter-Glo luminescence, 72 h; at 10 µM; stronger effect = lower value;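 also: 100% = median of untreated cell wells with 0.1% DMSO on each plate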
Outline: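 Test system: primary human umbilical vein endothelial cells; medium: endothelial basal medium with 2% FBS plus growth supplements; dosing: 10 µM compound only; times: 72 h treatment at 37 °C; signal: CTG luminescence; read-out: % viability relative to median vehicle-well signal on each plate; control set: vehicle and MePR control wells; plate: 384-well, collagen-coated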

[5] = growth inhibitors of H69AR lung tumor, primary screen, human, duplicate replicates (AID 580;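 active = viability at or under a set limit in both replicates, limit being median viability minus 3 SD, cut at about 48% in these data, passing the limit was not always enough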;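 also: 100% = mean luminescence of untreated wells and 0% = no signal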); settings: H69AR lung tumor cells viability, ATP luminescence, 72 h; at 10 µM; stronger effect = lower value
[6] = reversal of MRP1-mediated doxorubicin resistance, pilot screen, H69AR cells, doxorubicin co-treatment (AID 601;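 active = viability loss from added drug above about 55%, and viability with drug at most 40%, in both replicates, limit read from the data, passing the limit was not always enough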); settings: CellTiter-Glo, 72 h, at 10 µM; for differential viability (reversal): stronger effect = higher value
[7] = 384-well plate pilot, post-Golgi transport modulator project, inhibition of yeast transport mutant growth (AID 636; in the data active = inhibition above about 31%); settings: absorbance 615 nm, about 18 h, stronger effect = higher value
[8] = growth suppression of yeast trafficking mutant, preliminary HTS, modulators of trafficking downstream of Golgi apparatus project, 1536-format plate, OD 615 nm (AID 637; in the data active = inhibition above about 30%); settings: yeast transport mutant growth, absorbance 615 nm, 18 h; stronger effect = higher value
[9] = H69AR cells + 2 uM doxorubicin, measured here: viability with 2 uM doxorubicin, stronger effect = lower value
[10] = H69AR cells, compound alone cytotoxicity

Receptor tyrosine-protein kinase erbB-2 (Homo sapiens), sequence (P04626 whole entry, looked up): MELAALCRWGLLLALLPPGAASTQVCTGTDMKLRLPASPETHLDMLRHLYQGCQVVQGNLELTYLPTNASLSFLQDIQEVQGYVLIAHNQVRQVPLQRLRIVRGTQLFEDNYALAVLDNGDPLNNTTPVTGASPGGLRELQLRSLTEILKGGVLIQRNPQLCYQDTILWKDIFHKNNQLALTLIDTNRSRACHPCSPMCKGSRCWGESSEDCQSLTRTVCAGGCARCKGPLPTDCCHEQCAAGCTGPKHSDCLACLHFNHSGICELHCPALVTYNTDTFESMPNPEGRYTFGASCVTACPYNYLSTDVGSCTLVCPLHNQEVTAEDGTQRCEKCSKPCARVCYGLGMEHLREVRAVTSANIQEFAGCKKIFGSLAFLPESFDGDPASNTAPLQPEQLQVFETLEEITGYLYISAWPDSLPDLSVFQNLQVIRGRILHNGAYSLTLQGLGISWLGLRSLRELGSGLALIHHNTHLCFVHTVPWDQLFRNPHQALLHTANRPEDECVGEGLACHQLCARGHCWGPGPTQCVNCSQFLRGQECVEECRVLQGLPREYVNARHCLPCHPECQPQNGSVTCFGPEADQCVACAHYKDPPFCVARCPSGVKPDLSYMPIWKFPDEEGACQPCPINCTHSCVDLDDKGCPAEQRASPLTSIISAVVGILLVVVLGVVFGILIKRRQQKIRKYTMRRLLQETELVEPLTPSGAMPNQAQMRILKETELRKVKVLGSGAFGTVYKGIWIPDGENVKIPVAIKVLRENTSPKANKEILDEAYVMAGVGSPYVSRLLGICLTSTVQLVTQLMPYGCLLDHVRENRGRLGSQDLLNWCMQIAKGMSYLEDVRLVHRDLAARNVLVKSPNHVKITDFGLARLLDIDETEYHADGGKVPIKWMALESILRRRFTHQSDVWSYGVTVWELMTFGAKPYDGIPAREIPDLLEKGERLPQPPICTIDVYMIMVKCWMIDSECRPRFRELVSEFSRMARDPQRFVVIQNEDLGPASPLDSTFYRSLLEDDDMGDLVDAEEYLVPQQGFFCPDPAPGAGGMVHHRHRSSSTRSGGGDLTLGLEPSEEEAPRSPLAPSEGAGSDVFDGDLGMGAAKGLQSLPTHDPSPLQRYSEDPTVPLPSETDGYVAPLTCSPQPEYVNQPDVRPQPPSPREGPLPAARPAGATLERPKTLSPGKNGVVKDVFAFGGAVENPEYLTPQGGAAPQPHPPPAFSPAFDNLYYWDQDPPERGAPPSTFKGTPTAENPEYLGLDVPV

Row | Compound | viability [1] | Her2 level [2] | viability [3] | viability [4] | viability [5] | differential viability (reversal) ([6]; H69AR cells + 2 uM doxorubicin) | viability [6, 9] | viability [6, 10] | inhibition [7] | inhibition [8]
1 | CN1C(=O)C2(NCCc3c2[nH]c2ccccc32)c2ccccc21 (stereo not given) | 114% | 100% (inactive) | 114% (inactive) | 86.8% (inactive) | 109% (inactive) | 12.9% (inactive) | 96% | 109% | -3.82% (inactive) | 6.07% (inactive)
2 | O=C(Nc1ccc(F)cc1F)NC1CC(=O)N(Cc2ccccc2)C1 (stereo not given) | 92.5% | 89.5% (inactive) | 92.5% (inactive) | 109% (inactive) | 95.1% (inactive) | 0.32% (inactive) | 94.8% | 95.1% | 1.78% (inactive) | 26.2% (inactive)
3 | Cc1ccc(-n2ncc3c(Nc4c(C)n(C)n(-c5ccccc5)c4=O)ncnc32)c(C)c1 | 99% | 94.5% (inactive) | 99% (inactive) | 96.2% (inactive) | 92.3% (inactive) | 9.15% (inactive) | 83.2% | 92.3% | -4.8% (inactive) | 1.45% (inactive)
4 | CCCc1cc(=O)n2[nH]c(-c3ccc(Br)cc3)cc2n1 | 90.5% | 71.5% (inactive) | 90.5% (inactive) | 56.2% (inactive) | 73.1% (inactive) | -15.6% (inactive) | 88.7% | 73.1% | -2.76% (inactive) | -1.9% (inactive)
5 | COC(=O)c1ccccc1NC(=O)C1CC(=O)N(c2ccccc2)C1 (stereo not given) | 122% | 96% (inactive) | 122% (inactive) | 114% (inactive) | 102% (inactive) | 20.8% (inactive) | 80.9% | 102% | -6.27% (inactive) | 6.77% (inactive)
6 | Cn1c(=O)c(-c2ccccc2)nn2c3ccccc3nc12 | 82.5% | 63.5% (inactive) | 82.5% (inactive) | 90.8% (inactive) | 90.8% (inactive) | -0.73% (inactive) | 91.6% | 90.8% | -7.03% (inactive) | 3% (inactive)
7 | CCOC(=O)c1c(C)[nH]c(C)c1C(=O)COc1ccc(NC(=O)c2ccco2)cc1 | 88.5% | 102% (inactive) | 88.5% (inactive) | 91.8% (inactive) | 86.9% (inactive) | -6.89% (inactive) | 93.8% | 86.9% | -1.43% (inactive) | 3.65% (inactive)
8 | c1cc(CNc2ccc3c(c2)OCO3)ccn1 | 80% | 92% (inactive) | 80% (inactive) | 70.7% (inactive) | 90% (inactive) | -12.5% (inactive) | 103% | 90% | -5.81% (inactive) | -2.13% (inactive)
9 | CCCCOc1ccc(C(=O)Nn2cnnc2)cc1 | 95.5% | 87% (inactive) | 95.5% (inactive) | 84.5% (inactive) | 89.5% (inactive) | 0.185% (inactive) | 89.4% | 89.5% | -5% (inactive) | -2% (inactive)
10 | CCCCn1nnnc1SCC(=O)N1CCN(C(=O)c2ccco2)CC1 | 116% | 100% (inactive) | 116% (inactive) | 111% (inactive) | 93.6% (inactive) | 7.26% (inactive) | 86.3% | 93.6% | -6.71% (inactive) | 1.75% (inactive)
11 | Cc1cc2nc3c(nc2cc1C)C1(C(=O)O)CCC3(C)C1(C)C (stereo not given) | 103% | 95.5% (inactive) | 103% (inactive) | 99.9% (inactive) | 95.3% (inactive) | -0.805% (inactive) | 96.1% | 95.3% | 0% (inactive) | -2.3% (inactive)
12 | CCNC(=O)CC1C(=O)N(c2ccccc2)C(=O)N1Cc1ccc(OC)cc1 (stereo not given) | 94.5% | 100% (inactive) | 94.5% (inactive) | 91.9% (inactive) | 94.8% (inactive) | 5.68% (inactive) | 89.1% | 94.8% | -3.68% (inactive) | -2.91% (inactive)
13 | CCc1ccc(C2CC(c3ccccc3)n3ncnc3N2)cc1 (stereo not given) | 80% | 86% (inactive) | 80% (inactive) | 83.1% (inactive) | 88.1% (inactive) | 3.85% (inactive) | 84.3% | 88.1% | 3.59% (inactive) | 0.67% (inactive)
14 | CCN(CC)S(=O)(=O)c1cccc2c(N(C)C)cccc12 | 99.5% | 112% (inactive) | 99.5% (inactive) | 107% (inactive) | 93.3% (inactive) | 4.14% (inactive) | 89.2% | 93.3% | -4.93% (inactive) | -4.52% (inactive)
15 | O=C1NC(c2ccco2)Nc2ccccc21 (stereo not given) | 82.5% | 85.5% (inactive) | 82.5% (inactive) | 107% (inactive) | 97.8% (inactive) | 7.01% (inactive) | 90.8% | 97.8% | 0.55% (inactive) | -6.98% (inactive)
16 | CC1=C(C(N)=O)C(c2cccnc2)n2nc(SCc3ccccc3Cl)nc2N1 (stereo not given) | 79% | 94.5% (inactive) | 79% (inactive) | 87.6% (inactive) | 98.7% (inactive) | 14.7% (inactive) | 84% | 98.7% | -9.05% (inactive) | -3.77% (inactive)
17 | Cn1c(=O)c2c(nc(SCc3nn[nH]n3)n2Cc2ccccc2F)n(C)c1=O | 97.5% | 97% (inactive) | 97.5% (inactive) | 94.4% (inactive) | 90.9% (inactive) | -2.83% (inactive) | 93.7% | 90.9% | -0.13% (inactive) | 1.27% (inactive)
18 | CCN(CC)CCOc1cccc(C(C)C)c1 | 90.5% | 95.5% (inactive) | 90.5% (inactive) | 92.6% (inactive) | 109% (inactive) | 17.4% (inactive) | 91.8% | 109% | 3.25% (inactive) | -1.64% (inactive)
19 | Cc1ccc(S(=O)(=O)NCCCCC(NC(=O)OC(C)(C)C)C(=O)O)cc1 (stereo not given) (tested in a mixture with another compound) | 91.5% | 92.5% (inactive) | 91.5% (inactive) | 125% (inactive) | 104% (inactive) | 7.71% (inactive) | 96.8% | 104% | -3.68% (inactive) | 8.52% (inactive)
20 | CCCCc1n[nH]c2c1C(=O)CC(C)(C)C2 | 73.5% | 90.5% (inactive) | 73.5% (inactive) | 102% (inactive) | 96.9% (inactive) | 13.4% (inactive) | 83.5% | 96.9% | -3.78% (inactive) | 0% (inactive)
21 | COc1cc2c(=O)n(Cc3ccccc3)c(=O)n(CC(=O)NCc3ccco3)c2cc1OC | 126% | 83% (inactive) | 126% (inactive) | 95.4% (inactive) | 86.2% (inactive) | -0.76% (inactive) | 87% | 86.2% | -8% (inactive) | -3.65% (inactive)
22 | c1ccc2c(c1)sc1nnnn12 | 94.5% | 81% (inactive) | 94.5% (inactive) | 79.9% (inactive) | 86.6% (inactive) | -13.7% (inactive) | 100% | 86.6% | -5.07% (inactive) | 1.97% (inactive)
23 | O=C(O)CC1=C(O)C(=O)N(c2ccccc2)C1c1ccccc1 (stereo not given) | 102% | 107% (inactive) | 102% (inactive) | 96.9% (inactive) | 102% (inactive) | 7.7% (inactive) | 94.1% | 102% | -1.49% (inactive) | -0.49% (inactive)
24 | O=C(c1ccccc1)c1coc2ccc(O)c(CN3CCOCC3)c12 | 78.5% | 75.5% (inactive) | 78.5% (inactive) | 115% (inactive) | 88.5% (inactive) | -9.25% (inactive) | 97.8% | 88.5% | -3.42% (inactive) | 5.9% (inactive)
25 | CCCCc1ccc(NC(=O)N[C@H](C(=O)O)C(C)CC)cc1 (stereo not given in full) | 112% | 82% (inactive) | 112% (inactive) | 79.5% (inactive) | 99.7% (inactive) | 8.86% (inactive) | 90.8% | 99.7% | -5.92% (inactive) | -2.38% (inactive)
26 | CSc1ccc(-c2nc(CSCC(=O)N3CCOCC3)c(C)o2)cc1 | 102% | 91% (inactive) | 102% (inactive) | 85.2% (inactive) | 103% (inactive) | 6.36% (inactive) | 97.1% | 103% | -0.67% (inactive) | -2.26% (inactive)
27 | CC(=O)N1CCN(S(=O)(=O)c2cccc(C(=O)Nc3ccc4c(c3)CCC4)c2)CC1 | 76.5% | 90.5% (inactive) | 76.5% (inactive) | 77.9% (inactive) | 98% (inactive) | 4.81% (inactive) | 93.2% | 98% | -5.53% (inactive) | 5% (inactive)
28 | CC(C)=CCCC(C)CN(C)CCc1ccccn1 (stereo not given) | 79% | 97% (inactive) | 79% (inactive) | 101% (inactive) | 98.6% (inactive) | 21.2% (inactive) | 77.3% | 98.6% | -5.19% (inactive) | -3.61% (inactive)
